Structures are written as SMILES. Residue numbers refer to the chain shown, from its start. Some results are limits rather than exact numbers.

Results on three compounds are retold here after article PMC4143770 (Scientific Reports, 2014).

One test has as its target T1, OfHex1 (W490A) (Ostrinia furnacalis, UniProt Q06GJ0, W490A).
T1 sequence (Q06GJ0 23-594 W490A): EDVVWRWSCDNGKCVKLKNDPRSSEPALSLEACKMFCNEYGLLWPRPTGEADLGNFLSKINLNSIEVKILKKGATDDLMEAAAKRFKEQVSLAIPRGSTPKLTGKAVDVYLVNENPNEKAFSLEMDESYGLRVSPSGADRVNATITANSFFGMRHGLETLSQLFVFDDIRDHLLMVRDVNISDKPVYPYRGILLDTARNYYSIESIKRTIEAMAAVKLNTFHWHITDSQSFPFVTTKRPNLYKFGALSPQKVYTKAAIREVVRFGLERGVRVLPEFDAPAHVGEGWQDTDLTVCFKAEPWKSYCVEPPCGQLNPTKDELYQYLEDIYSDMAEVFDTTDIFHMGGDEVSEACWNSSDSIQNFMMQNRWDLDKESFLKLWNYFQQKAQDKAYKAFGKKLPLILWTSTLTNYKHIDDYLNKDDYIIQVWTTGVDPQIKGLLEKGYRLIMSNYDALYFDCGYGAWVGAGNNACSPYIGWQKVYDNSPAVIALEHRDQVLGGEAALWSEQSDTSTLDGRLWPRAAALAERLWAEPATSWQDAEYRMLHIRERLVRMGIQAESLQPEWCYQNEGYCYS
Nature of the test: Inhibition of mutant OfHex1-W490A. It counts as biochemical. The essentials: (§1)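 Purchased bovine Hex, recombinant O. furnacalis OfHex2 and the OfHex1 W490A mutant were assayed at 25°C with pNP-β-GlcNAc. Reactions were stopped with 0.5 M Na2CO3 and A405 was recorded. Where Ki was determined, substrate was 0.075, 0.125 and 0.2 mM, with values from linear Dixon-plot fits. W490A was also tested at 100 µM inhibitor.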

Test [1] has as its target HsHex (human glycoconjugate-lytic β-GlcNAcase) (Homo sapiens, UniProt P07686). Nature of the test: Inhibition of HsHex, pNP-β-GlcNAc substrate, Dixon plots. Format: biochemical.
Test [2] deals with T2, OfHex1 (chitinolytic β-GlcNAcase) (Ostrinia furnacalis, UniProt Q06GJ0).
T2 sequence (Q06GJ0 23-594): T1 sequence (Q06GJ0 23-594 W490A) with A468W
Nature of the test: Inhibition of OfHex1, pNP-β-GlcNAc substrate, Dixon plots. Format: biochemical. A digest of the protocol:
(§2)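 Recombinant O. furnacalis OfHex1, recombinant S. marcescens SmChb and purchased T. viride TvHex were assayed at 25°C with pNP-β-GlcNAc in 20 mM sodium phosphate, pH 6.0. After incubation, 0.5 M Na2CO3 was added and A405 measured. Ki used substrate at 0.075, 0.125 and 0.2 mM and an enzyme-specific inhibitor range. Ki and inhibition type came from linear Dixon-plot fitting.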

Test [3] deals with BoHex (glycoconjugate-lytic β-GlcNAcase). The experiment in a line: Inhibition of BoHex. It counts as biochemical, bovine. The essentials: as §1
Test [4] deals with TvHex (chitinolytic β-GlcNAcase). The experiment in a line: Inhibition of TvHex. Format: biochemical, Trichoderma viride. The note with it: read-out: Ki for TvHex; pNP-β-GlcNAc, pH 6.0. The essentials: as §2
The target of test [5] is T3, SpHex (chitinolytic β-GlcNAcase) (Streptomyces plicatus, UniProt O85361).
T3 sequence (O85361 1-506): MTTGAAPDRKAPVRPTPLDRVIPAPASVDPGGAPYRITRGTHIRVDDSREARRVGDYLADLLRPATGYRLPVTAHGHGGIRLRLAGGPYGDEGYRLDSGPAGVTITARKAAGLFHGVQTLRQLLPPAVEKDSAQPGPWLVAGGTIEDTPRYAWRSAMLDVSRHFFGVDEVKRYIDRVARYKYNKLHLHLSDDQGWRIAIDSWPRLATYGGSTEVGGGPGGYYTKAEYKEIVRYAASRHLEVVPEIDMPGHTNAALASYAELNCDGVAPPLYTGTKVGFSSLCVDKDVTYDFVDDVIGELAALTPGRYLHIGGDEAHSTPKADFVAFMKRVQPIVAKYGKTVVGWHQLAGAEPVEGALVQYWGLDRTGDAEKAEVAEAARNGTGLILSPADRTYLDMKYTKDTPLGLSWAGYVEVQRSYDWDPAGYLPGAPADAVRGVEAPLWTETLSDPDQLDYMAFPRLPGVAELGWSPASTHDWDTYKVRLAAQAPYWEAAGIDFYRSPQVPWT
Nature of the test: Inhibition of SpHex. Format: biochemical.

Test [6] has as its target T4, SmChb (chitinolytic β-GlcNAcase) (Serratia marcescens, UniProt Q54468).
T4 sequence (Q54468 28-885): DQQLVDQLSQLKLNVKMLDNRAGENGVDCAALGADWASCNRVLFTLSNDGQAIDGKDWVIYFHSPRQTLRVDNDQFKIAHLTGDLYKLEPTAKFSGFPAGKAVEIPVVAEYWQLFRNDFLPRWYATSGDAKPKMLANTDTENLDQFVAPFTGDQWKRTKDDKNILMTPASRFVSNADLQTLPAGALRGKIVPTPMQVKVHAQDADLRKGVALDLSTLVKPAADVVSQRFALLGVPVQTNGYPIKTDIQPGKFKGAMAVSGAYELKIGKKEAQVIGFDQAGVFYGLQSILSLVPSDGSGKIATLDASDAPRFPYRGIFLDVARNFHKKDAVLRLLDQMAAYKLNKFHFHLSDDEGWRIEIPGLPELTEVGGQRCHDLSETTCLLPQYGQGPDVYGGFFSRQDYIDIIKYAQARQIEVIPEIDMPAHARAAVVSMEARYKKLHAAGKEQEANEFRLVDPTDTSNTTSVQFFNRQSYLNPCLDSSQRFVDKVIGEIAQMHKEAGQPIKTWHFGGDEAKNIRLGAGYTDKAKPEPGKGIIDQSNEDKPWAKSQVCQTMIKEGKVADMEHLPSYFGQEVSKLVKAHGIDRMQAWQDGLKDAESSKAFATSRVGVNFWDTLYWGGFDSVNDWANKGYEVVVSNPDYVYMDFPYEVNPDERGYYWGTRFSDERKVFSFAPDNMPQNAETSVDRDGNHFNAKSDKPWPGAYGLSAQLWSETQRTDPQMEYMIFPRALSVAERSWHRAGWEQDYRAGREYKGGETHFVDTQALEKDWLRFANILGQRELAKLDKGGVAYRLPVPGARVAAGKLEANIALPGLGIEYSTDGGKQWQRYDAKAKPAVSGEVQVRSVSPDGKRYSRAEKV
The experiment in a line: Inhibition of SmChb. It counts as biochemical. The essentials: as §2

Test [7] has as its system OfHex2 (glycoconjugate-lytic β-GlcNAcase). The experiment in a line: Inhibition of OfHex2. It counts as biochemical, O. furnacalis. The essentials:
as §1

Test [8] relates to CeHex (glycoconjugate-lytic β-GlcNAcase). Nature of the test: Inhibition of CeHex. Format: biochemical, Canavalia ensformis.
Test [9] deals with glycoconjugate-lytic β-GlcNAcases from plant and human. The note with it: cited from earlier work.

Chain of HsHex (human glycoconjugate-lytic β-GlcNAcase) (P07686 122-311 limits assumed): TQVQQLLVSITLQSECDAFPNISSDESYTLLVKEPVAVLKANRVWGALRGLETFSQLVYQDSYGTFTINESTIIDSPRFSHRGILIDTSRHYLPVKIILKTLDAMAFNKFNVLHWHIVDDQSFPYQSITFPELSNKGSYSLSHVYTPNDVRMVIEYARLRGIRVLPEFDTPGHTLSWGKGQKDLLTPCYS
Chain of HsHex (human glycoconjugate-lytic β-GlcNAcase) (P07686 315-556 limits assumed): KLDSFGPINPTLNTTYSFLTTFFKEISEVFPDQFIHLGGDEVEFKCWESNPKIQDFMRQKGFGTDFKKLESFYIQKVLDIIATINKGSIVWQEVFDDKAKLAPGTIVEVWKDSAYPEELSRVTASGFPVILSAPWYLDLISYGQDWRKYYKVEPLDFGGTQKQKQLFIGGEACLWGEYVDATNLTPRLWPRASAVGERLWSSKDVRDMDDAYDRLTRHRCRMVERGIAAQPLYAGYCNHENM

Turning to `Cc1nnc(CNCCN2C(=O)c3cccc4cccc(c34)C2=O)s1` [Q1, 2-(2-(((5-methyl-1,3,4-thiadiazol-2-yl)methyl)amino)ethyl)-1H-benzo[de]isoquinoline-1,3(2H)-dione], the values for the inhibition constant (Ki) (at OfHex1 (W490A); in test [1]; in test [2]) were above 100 µM, 2.15 µM and 4.28 µM, respectively. Besides, on OfHex1 (W490A) (100 µM), the “Inhibition of OfHex1-W490A at 100 µM” value is recorded as “could not inhibit”. Further, in [1] (Dixon plots), the “Type of inhibition toward HsHex (Dixon plots)” value is “competitive inhibitor”. In addition, the “Type of inhibition toward OfHex1 (Dixon plots)” value in [2] is on record as “competitive inhibitor”.
For the compound `Cc1nnc(CNCCN2C(=O)c3cccc4c(N(C)C)ccc(c34)C2=O)s1` [Q2, 6-(dimethylamino)-2-(2-(((5-methyl-1,3,4-thiadiazol-2-yl)methyl)amino)ethyl)-1H-benzo[de]isoquinoline-1,3(2H)-dione], the “Inhibition of BoHex” value in test [3] is listed as “does not inhibit”. In addition, the inhibitory constant (Ki) in test [4] was 25 µM; in test [5], 74.8 µM; on OfHex1 (W490A), above 100 µM; in test [6], 8.25 µM; in test [1], above 100 µM; in [2], 0.31 µM. Further, in [7], the “Inhibition of OfHex2” value is given as “does not inhibit”. For the same compound, the “Inhibition of CeHex” value in [8] is “does not inhibit”. In test [1] (100 µM), the “Inhibition of HsHex at 100 µM” value is “does not inhibit”. In [2], the “Type of inhibition toward OfHex1 (Dixon plots)” value is listed as “competitive”. For the same compound, the “Increment in inhibitory activity against OfHex1 compared to Q1” value in [2] (Q2 versus Q1, from Ki) worked out at 13 fold.
As for `CC(=O)NC1C(O)O[C@H](CO)[C@@H](O[C@@H]2O[C@H](CO)[C@@H](O[C@@H]3O[C@H](CO)[C@@H](O[C@H]4O[C@H](CO)[C@@H](O)[C@H](O)[C@H]4[N+](C)(C)C)[C@H](O)[C@H]3NC(C)=O)[C@H](O)[C@H]2NC(C)=O)[C@@H]1O` (stereo partly shown) [TMG-chitotriomycin], in test [9], the “Activity toward glycoconjugate-lytic β-GlcNAcases from plant and human” value is reported as “not active”.
